Screening data from PubChem.
CAL PDZ FP-1 = blocks peptide binding to human CAL PDZ domain; purified CAL PDZ, TMR-peptide fluorescence polarization, 1 h; inhibition, % at 20 µM; actives 0.02% (n = 330,000); Q9HD26;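 active = highest replicate inhibition of at least 40%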;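 note: plate controls were DMSO neutral control wells for no effect and unlabeled competitor peptide control wells for full effect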
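Test system: tagged CAL PDZ domain / Buffer or medium: sodium phosphate/NaCl buffer pH 7.4 with TCEP, IgG, Thesit / Reagent: TMR-labelled reporter peptide T*-PRC34 bound in PDZ groove / Compound dosing: single point, 20 µM / Schedule: 1 h incubation at room temperature before polarization reading / Technique: fluorescence polarization (mP) / Benchmarks: unlabelled peptide, DMSO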
CAL PDZ FP-2 = CAL PDZ (human) peptide binding inhibition. Q9HD26. purified CAL PDZ, TMR-peptide fluorescence polarization, 1 h. inhibition, % at 24.9 µM. actives 0.92% (n = 300,000). AID 602252;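 active = mean inhibition of at least 30% with at least half of replicates also reaching 30%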;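 note: 0% = DMSO neutral control and 100% = excess unlabeled competitor peptide PRC23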
PvdQ inh = P. aeruginosa PvdQ acylase inhibition. purified PvdQ acylase, fluorescence plate reader. actives 0.063% (n = 340,000). inhibition, % at 10 µM; in the data active = inhibition above about 30%, passing the limit was not always enough;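 note: 0% = vehicle neutral wells and 100% = reference inhibitor wells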
TbMetRS inhib = blocks T. brucei methionyl-tRNA synthetase activity; actives 0.4% (n = 360,000); AID 624268; inhibition, % at 11.9 µM; purified T. brucei MetRS, ATP depletion, Kinase-Glo luminescence;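 active = inhibition above a per-plate cutoff of the control wells' mean inhibition plus 3 SD, cut at about 5.5% in these data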;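 note: 0% = DMSO wells median and 100% = median of wells with control inhibitor compound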
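Measured by: Kinase-Glo luciferase luminescence reporting remaining unconsumed ATP. Material: purified T. brucei MetRS enzyme. Doses: 11.9 µM compound single dose, 0.9% DMSO. Medium: HEPES buffer containing pyrophosphatase, BSA, spermine, DTT. Times: 15 min preincubation, 2 h reaction, all 25 °C. Reagent: methionine, ATP and bulk E. coli tRNA.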
CDK5 inh = blocks human CDK5/p35 kinase activity; Q00535+Q15078; Recombinant CDK5/p35, ADP-Glo luminescence, 60 min; inhibition, % at 10 µM; actives 0.01% (n = 330,000); AID 488839;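 active = highest replicate inhibition of at least 50% and at least 75% of replicates reaching 50%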;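 note: plate controls were DMSO neutral control for no effect and GW8510 at 10 µM for full effect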
Target sequence (Q00535 whole entry, looked up): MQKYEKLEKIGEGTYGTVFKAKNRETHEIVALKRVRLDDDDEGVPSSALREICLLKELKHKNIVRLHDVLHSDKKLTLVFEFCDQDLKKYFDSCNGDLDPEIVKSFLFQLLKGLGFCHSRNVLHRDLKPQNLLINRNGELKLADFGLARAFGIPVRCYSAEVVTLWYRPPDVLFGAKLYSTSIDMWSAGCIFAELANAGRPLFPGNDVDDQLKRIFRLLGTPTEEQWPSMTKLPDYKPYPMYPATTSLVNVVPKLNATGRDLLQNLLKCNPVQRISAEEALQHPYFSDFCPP
Target sequence (Q15078 whole entry, looked up): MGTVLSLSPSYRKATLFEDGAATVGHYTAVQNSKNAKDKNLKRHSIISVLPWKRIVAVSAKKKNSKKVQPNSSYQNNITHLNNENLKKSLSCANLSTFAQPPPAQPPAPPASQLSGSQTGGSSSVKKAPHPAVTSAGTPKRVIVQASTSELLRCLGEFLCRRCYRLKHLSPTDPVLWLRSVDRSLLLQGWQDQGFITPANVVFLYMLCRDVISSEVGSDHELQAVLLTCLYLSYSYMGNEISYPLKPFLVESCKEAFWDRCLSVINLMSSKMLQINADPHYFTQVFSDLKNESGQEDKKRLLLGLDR
DYRK1A inh = inhibitors of rat Dyrk1A kinase; ADP-Glo luminescence, NFATc1 peptide; inhibition, % at 12.5 µM; actives 0.43% (n = 310,000); AID 504441; in the data active = inhibition above about 50%;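 note: plate controls were vehicle with enzyme for no effect and no enzyme for full effect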
Starred values were filed as active, the others as inactive. A selection: hits, their analogues and other compounds. The true share with any hit is near 1.4%.

`C=CCNC(=S)NNC(=O)COc1ccc(Br)cc1` gave CAL PDZ FP-1 -0.8, CAL PDZ FP-2 1.2, PvdQ inh -1.8, TbMetRS inhib 0.7, CDK5 inh 0.8 and DYRK1A inh 0.6.
For CCOC(=O)c1c(C)[nH]c(C(=O)N(C)CC(=O)Nc2ccc(OCC)c(OCC)c2)c1C the results were TbMetRS inhib -0.3.
CNC(=O)c1cn(-c2ccc(Cl)cc2)c(=O)c2ccccc12 was read as CAL PDZ FP-2 47.5*, PvdQ inh -9.1, TbMetRS inhib 0.2, CDK5 inh -2.5 and DYRK1A inh -3.4.
`c1ccc(CN2CCCC3(CCCN(Cc4nc(CC5CC5)no4)C3)C2)cc1` (stereo unspecified) gave CAL PDZ FP-1 -0.2, CAL PDZ FP-2 24.9, PvdQ inh 3.0, TbMetRS inhib -0.6, CDK5 inh 0.8 and DYRK1A inh -1.0.
`Cc1ccc(-c2nc(Nc3cccc(O)c3)c3ccccc3n2)cc1` gave CAL PDZ FP-1 -2.0, CAL PDZ FP-2 -3.1, PvdQ inh -15.3, TbMetRS inhib -0.3, CDK5 inh 0.6 and DYRK1A inh 64.3*.
O=C(CS(=O)(=O)c1ccccc1)c1cc2ccccc2oc1=O was read as CAL PDZ FP-1 -2.4, CAL PDZ FP-2 -2.7, PvdQ inh -1.4, TbMetRS inhib -0.1, CDK5 inh 0.6 and DYRK1A inh 1.8.
For CCc1nnc(NC(=O)CSc2nc(-c3ccc(OC)cc3)ns2)s1 the results were CAL PDZ FP-1 -0.3, CAL PDZ FP-2 51.2*, PvdQ inh -17.8, TbMetRS inhib -0.2, CDK5 inh -0.1 and DYRK1A inh -3.8.
`Fc1ccc(/C=N/Nc2ncnc3nc[nH]c23)cc1F` gave CAL PDZ FP-1 -3.3, PvdQ inh -21.8, TbMetRS inhib 0.0, CDK5 inh 13.9 and DYRK1A inh 25.4.
For Cc1cc(C(=O)Nc2ccc3ccccc3c2)c(C)o1 the results were CAL PDZ FP-1 -1.2, CAL PDZ FP-2 41.0*, PvdQ inh -2.8, TbMetRS inhib 0.5, CDK5 inh 0.3 and DYRK1A inh 2.4.
For CN(CC1COCCO1)C(=O)c1cc(COc2c(F)cccc2F)on1 (stereo unspecified) the results were CAL PDZ FP-1 -1.5, CAL PDZ FP-2 -0.2, PvdQ inh 6.6, TbMetRS inhib -0.7, CDK5 inh 0.1 and DYRK1A inh -3.0.
COC(=O)C[C@@H]1CC[C@H](NC(=O)Nc2ccc(OC)cc2)[C@@H](CO)O1 was read as TbMetRS inhib -0.6.
Screening O=C(c1cnn(C(=O)CN2CCCC2=O)c1)c1ccccc1O returned CAL PDZ FP-1 13.2, CAL PDZ FP-2 93.1*, PvdQ inh -11.4, TbMetRS inhib 0.1, CDK5 inh -0.7 and DYRK1A inh 12.1.
For COC(=O)c1ccc(C(=O)Nc2ccc3nc(-c4ccncc4)[nH]c3c2)cc1 the results were CAL PDZ FP-1 -3.8, CAL PDZ FP-2 58.5*, PvdQ inh -5.1, TbMetRS inhib -0.5, CDK5 inh 0.5 and DYRK1A inh 4.0.
Cc1cc(N2CCOCC2)ccc1/C=C1/SC(=O)NC1=O was read as CAL PDZ FP-1 -1.9, CAL PDZ FP-2 -2.2, PvdQ inh 11.8, TbMetRS inhib -1.2, CDK5 inh -0.5 and DYRK1A inh 2.3.
For COc1ccc(C(CNC(=O)C2COc3ccccc3O2)N2CCCC2)cc1 (stereo unspecified) the results were CAL PDZ FP-1 0.5, CAL PDZ FP-2 67.6*, PvdQ inh -17.8, TbMetRS inhib -0.2 and CDK5 inh 0.4.
`CCOc1ccc(-c2cncc3nccn23)cc1` gave TbMetRS inhib -0.3.
Screening CNc1nc(Nc2ccc(C(=O)OC)cc2)c2sccc2n1 returned TbMetRS inhib 0.0.
`Cc1ccc(C(C#N)c2ccc(Cl)nn2)cc1` (stereo unspecified) gave CAL PDZ FP-1 0.3, CAL PDZ FP-2 -1.6, PvdQ inh 85.8*, TbMetRS inhib -1.8, CDK5 inh 0.6 and DYRK1A inh -2.2.
Screening O=[N+]([O-])c1ccc(Sc2n[nH]c(-c3ccc(Cl)cc3Cl)n2)nc1 returned CAL PDZ FP-2 43.5*, PvdQ inh -18.6, TbMetRS inhib 0.4, CDK5 inh 0.3 and DYRK1A inh 6.4.
`Nc1nc2ccc(Cl)cc2cc1C(=O)NCCc1c[nH]c2ccccc12` gave TbMetRS inhib 0.9.
Cc1ccnc(NC(=O)c2ccc(Br)s2)c1 was read as CAL PDZ FP-2 63.2*, PvdQ inh -12.6, TbMetRS inhib -0.8, CDK5 inh 4.9 and DYRK1A inh 3.3.
`CCn1c2ccccc2c2cc(NC(=O)N3CCCCC3)ccc21` gave TbMetRS inhib -0.2.
Screening COC(=O)C[C@H]1C=C[C@@H](C(C(=O)OC)C(=O)OC)CN1C(C)=O returned CAL PDZ FP-1 -0.5, CAL PDZ FP-2 91.5*, PvdQ inh -12.7, TbMetRS inhib -0.5, CDK5 inh 2.1 and DYRK1A inh -6.2.
Screening Cc1nc(/C(N)=N/OC(=O)c2cccc(Cl)c2)c(C(F)(F)F)o1 returned CAL PDZ FP-1 -2.2, PvdQ inh -1.0, TbMetRS inhib -0.4, CDK5 inh 1.0 and DYRK1A inh -1.4.
Screening O=C(CN1CCCc2ccccc21)NC(=O)NC1CCCCC1 returned CAL PDZ FP-1 -0.8, CAL PDZ FP-2 82.3*, PvdQ inh -2.4, TbMetRS inhib -0.6 and CDK5 inh 0.4.
Screening CCN(CC(=O)Nc1c(F)cccc1F)C(=O)CCCc1c[nH]c2ccccc12 returned CAL PDZ FP-1 -0.2, CAL PDZ FP-2 -3.9, PvdQ inh -0.7, TbMetRS inhib -0.6, CDK5 inh 0.1 and DYRK1A inh -0.5.
For COC(=O)c1ccc(-c2nc3ccccc3[nH]2)cc1 the results were CAL PDZ FP-1 -4.2, CAL PDZ FP-2 2.9, PvdQ inh 40.2*, TbMetRS inhib -1.2, CDK5 inh 6.2 and DYRK1A inh 5.1.
Cc1ccccc1NC(=O)CN1C(=O)NC(C)(c2ccc3c(c2)OCO3)C1=O (stereo unspecified) was read as CAL PDZ FP-1 0.0, CAL PDZ FP-2 -4.4, PvdQ inh -4.4, TbMetRS inhib -0.5, CDK5 inh -1.4 and DYRK1A inh 2.7.
O=C(O)CCC1(CCC(=O)O)CCCC(CCC(=O)O)(CCC(=O)O)C1=O was read as CAL PDZ FP-1 0.2, CAL PDZ FP-2 79.9*, PvdQ inh -17.7, TbMetRS inhib -0.1, CDK5 inh 0.7 and DYRK1A inh -4.0.
Cc1nc2ccccn2c1-c1ccnc(=S)[nH]1 was read as CAL PDZ FP-1 -0.8, CAL PDZ FP-2 active, PvdQ inh -13.3, TbMetRS inhib 0.6, CDK5 inh 2.6 and DYRK1A inh 13.0.
